Measured values published in publication PMC3113694 (Cancer research, 2010).
Several values for one entry are separate records, joined by “and”; a condition that tells them apart may be missing. Equal entries are not always repeated.

Key:
[1] = read-out: Kd of PAC-1:Zn^2+; cited from earlier work
C57/BL6 mice [2] = experiment: Toxicity determination in mice after tail vein injection
C57/BL6 mice [3] = settings: mouse, in vivo
MDA-MB-231 = experiment: Cytotoxicity, sulforhodamine B assay; assay type: cell-based; settings: read-out: 72 hour IC50; MDA-MB-231 human breast; exposure 72 h
17–71 = experiment: Cytotoxicity, MTS cell viability assay; assay type: cell-based; settings: read-out: 72 hour IC50, 17–71 dog lymphoma, exposure 72 h
healthy dog = experiment: Toxicity of intravenous PAC-1 in a healthy dog; assay type: in vivo; settings: 25 mg/kg as a 5-minute intravenous infusion; transient, not life-limiting
procaspase-3 D3A = biological target: T1, procaspase-3 D3A (Homo sapiens, UniProt P42574, D175A/D28A/D9A); experiment: Procaspase-3 activation; assay type: biochemical; settings: 50 µM compound; for Incubation time to maximal activity: procaspase-3 7.5 µM, zinc 10 µM
T1 sequence (P42574 1-277 D9A/D28A/D175A): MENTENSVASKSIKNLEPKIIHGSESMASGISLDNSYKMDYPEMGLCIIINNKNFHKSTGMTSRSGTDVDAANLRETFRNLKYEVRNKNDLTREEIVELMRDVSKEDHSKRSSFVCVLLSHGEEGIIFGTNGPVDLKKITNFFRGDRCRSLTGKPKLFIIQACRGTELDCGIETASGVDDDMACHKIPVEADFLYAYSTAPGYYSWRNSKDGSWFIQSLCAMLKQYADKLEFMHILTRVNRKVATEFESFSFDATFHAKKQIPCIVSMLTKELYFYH
Method in brief: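 Zinc-free uncleavable procaspase-3 (D9A/D28A/D175A), recombinantly expressed, at 7.5 µM in Chelex-treated 50 mM Hepes, 300 mM NaCl. Incubated with 10 µM ZnSO4. Basal activity read with 200 µM Ac-DEVD-pNA at 405 nm. Vehicle or test compound then added to 50 µM final and activity re-read every 20 min. Activity was taken from the slope and normalised to a zinc-free sample (100%) and DMSO (0%), n=3.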

GL-1 = experiment: Cytotoxicity, sulforhodamine B assay; assay type: cell-based; settings: read-out: 72 hour IC50; GL-1 dog lymphoma; exposure 72 h
Jurkat = experiment: Cytotoxicity, sulforhodamine B assay; assay type: cell-based; settings: read-out: 72 hour IC50; Jurkat human leukemia; exposure 72 h
[4] = Pharmacokinetics in mice after tail vein injection; assay type: in vivo, C57/BL6 mice
HeLa = experiment: Cytotoxicity, sulforhodamine B assay; assay type: cell-based; settings: read-out: 72 hour IC50; HeLa human cervical; exposure 72 h
EL-4 = experiment: Cytotoxicity, sulforhodamine B assay; assay type: cell-based; settings: read-out: 72 hour IC50; EL-4 mouse lymphoma; exposure 72 h
OSW = experiment: Cytotoxicity, sulforhodamine B assay; assay type: cell-based; settings: read-out: 72 hour IC50; OSW dog lymphoma; exposure 72 h
SK-Mel-5 = experiment: Cytotoxicity, sulforhodamine B assay; assay type: cell-based; settings: read-out: 72 hour IC50; SK-Mel-5 human melanoma; exposure 72 h
U-937 = experiment: Cytotoxicity, sulforhodamine B assay; assay type: cell-based, Human; settings: read-out: 72 hour IC50, exposure time 72 h
[5] = Pharmacokinetics in healthy research dogs, single IV dose; assay type: in vivo; settings: 25 mg/kg IV; individual dogs Hound A-D

C=CCc1cccc(/C=N/NC(=O)CN2CCN(Cc3ccccc3)CC2)c1O [PAC-1]
Kd [1]: 0.052 ± 0.002 µM | Resolution of neurotoxicity (C57/BL6 mice [2]; in HPβCD via tail vein injection): ≤ 2 h | Dose at which significant neurological symptoms first appear (C57/BL6 mice [2]; tail vein injection): 20 mg/kg | Dose where acute neurological symptoms are present (C57/BL6 mice [2]; tail vein injection): 50 mg/kg | Onset of neurotoxicity after drug administration (C57/BL6 mice [3]): ≤ 5 min | IC50 (MDA-MB-231): 9.9 ± 1 µM | IC50 (17–71): 2.5 ± 0.9 µM | Neurotoxicity in one healthy dog (healthy dog): grand mal seizure activity | Incubation time to maximal activity (procaspase-3 D3A): 5 min | IC50 (GL-1): 4.9 ± 0.3 µM | IC50 (Jurkat): 5.7 ± 2.8 µM | Peak plasma concentration ([4]; 20 mg/kg tail vein injection): ~ 50 µM | IC50 (HeLa): 15.5 ± 3.8 µM | IC50 (EL-4): 3.8 ± 0.9 µM | IC50 (OSW): 8.6 ± 1.3 µM | IC50 (SK-Mel-5): 11.5 ± 3.6 µM | IC50 (U-937): 9.3 ± 0.5 µM

C=CCc1cccc(C=NNC(=O)CN2CCN(Cc3ccc(S(N)(=O)=O)cc3)CC2)c1O [S-PAC-1]
Incubation time to maximal activity (procaspase-3 D3A): 5 min | Enhancement of enzymatic activity of the proenzyme (procaspase-3 D3A; procaspase-3 D3A 7.5 µM, ZnSO4 10 µM): enhances the enzymatic activity of the proenzyme by relief of zinc-mediated inhibition, although to a lesser degree than PAC-1 | AUMC0-inf [5]: 93.63 h*h*ug/ml and 104.77 h*h*ug/ml and 90.48 h*h*ug/ml and 101.78 h*h*ug/ml | Cls [5]: 5.67 mL/min/kg and 5.58 mL/min/kg and 5.07 mL/min/kg and 5.28 mL/min/kg | MRT [5]: 1.27 h and 1.40 h and 1.10 h and 1.29 h | Tmax [5]: 0.17 h | Vss [5]: 0.4325 L/kg and 0.4708 L/kg and 0.3348 L/kg and 0.41 L/kg | Peak plasma levels ([4]; 350 mg/kg tail vein injection, without signs of neurotoxicity): ~ 3500 µM
